Measured values published in ChEMBL document CHEMBL5247575 (J Med Chem, 2018).

system: Acinetobacter baumannii; test: Synergistic antibacterial activity against ADC deleted Acinetobacter baumannii transfected with pWH1266 OXA-23 assessed as cefepime MIC at 4 ug/ml by broth microdilution method; format: functional; conditions: dose 4 µg/ml

Structure (SMILES)	MIC [µg/mL]
O.O=C(NC1CCNCC1)[C@@H]1CC[C@@H]2CN1C(=O)N2OS(=O)(=O)O [RELEBACTAM]	> 16

system: Klebsiella pneumoniae; test: Synergistic antibacterial activity against Klebsiella pneumoniae 972/1910 producing KPC-3 assessed as cefepime MIC at 4 ug/ml by broth microdilution method; format: functional; conditions: dose 4 µg/ml

Structure (SMILES)	MIC [µg/mL]
NC(=O)[C@@H]1CC[C@@H]2CN1C(=O)N2OS(=O)(=O)[O-].[Na+] [AVIBACTAM SODIUM]	≤ 0.12
O.O=C(NC1CCNCC1)[C@@H]1CC[C@@H]2CN1C(=O)N2OS(=O)(=O)O [RELEBACTAM]	0.25

system: Bacteria; test: Inhibition of bacteria ADC-7 assessed as Koff rate using nitrocefin as substrate incubated for 30 mins; conditions: not given

Structure (SMILES)	K
NC(=O)[C@@H]1CC[C@@H]2CN1C(=O)N2OS(=O)(=O)[O-].[Na+] [AVIBACTAM SODIUM]	3.5 10^-4/s
O.O=C(NC1CCNCC1)[C@@H]1CC[C@@H]2CN1C(=O)N2OS(=O)(=O)O [RELEBACTAM]	3 10^-4/s

system: Escherichia coli; test: Synergistic antibacterial activity against Escherichia coli DH10B transfected with pBR322-catI-KPC-2 assessed as cefepime MIC at 4 ug/ml by broth microdilution method; format: functional; conditions: dose 4 µg/ml
Method in brief: (§1)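 Broth microdilution per CLSI guidelines, using custom frozen panels. […] Each partner drug was also tested alone. MICs were run in triplicate and the modal value is reported.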

Structure (SMILES)	MIC [µg/mL]
NC(=O)[C@@H]1CC[C@@H]2CN1C(=O)N2OS(=O)(=O)[O-].[Na+] [AVIBACTAM SODIUM]	≤ 0.12
O.O=C(NC1CCNCC1)[C@@H]1CC[C@@H]2CN1C(=O)N2OS(=O)(=O)O [RELEBACTAM]	≤ 0.12

system: Pseudomonas aeruginosa; test: Synergistic antibacterial activity against Pseudomonas aeruginosa 795 assessed as cefepime MIC at 4 ug/ml by broth microdilution method; format: functional; conditions: dose 4 µg/ml

Structure (SMILES)	MIC [µg/mL]
NC(=O)[C@@H]1CC[C@@H]2CN1C(=O)N2OS(=O)(=O)[O-].[Na+] [AVIBACTAM SODIUM]	> 16
O.O=C(NC1CCNCC1)[C@@H]1CC[C@@H]2CN1C(=O)N2OS(=O)(=O)O [RELEBACTAM]	> 16

system: Pseudomonas aeruginosa; test: Synergistic antibacterial activity against Pseudomonas aeruginosa 839 assessed as cefepime MIC at 4 ug/ml by broth microdilution method; format: functional; conditions: dose 4 µg/ml

Structure (SMILES)	MIC [µg/mL]
NC(=O)[C@@H]1CC[C@@H]2CN1C(=O)N2OS(=O)(=O)[O-].[Na+] [AVIBACTAM SODIUM]	4
O.O=C(NC1CCNCC1)[C@@H]1CC[C@@H]2CN1C(=O)N2OS(=O)(=O)O [RELEBACTAM]	4

system: Escherichia coli; test: Synergistic antibacterial activity against Escherichia coli DH10B transfected with pBC SK (-) KPC-3 assessed as meropenem MIC at 4 ug/ml by broth microdilution method; format: functional; conditions: dose 4 µg/ml

Structure (SMILES)	MIC [µg/mL]
NC(=O)[C@@H]1CC[C@@H]2CN1C(=O)N2OS(=O)(=O)[O-].[Na+] [AVIBACTAM SODIUM]	≤ 0.12
O.O=C(NC1CCNCC1)[C@@H]1CC[C@@H]2CN1C(=O)N2OS(=O)(=O)O [RELEBACTAM]	≤ 0.12

system: Acinetobacter baumannii; test: Synergistic antibacterial activity against ADC deleted Acinetobacter baumannii assessed as cefepime MIC at 4 ug/ml by broth microdilution method; format: functional; conditions: dose 4 µg/ml

Structure (SMILES)	MIC [µg/mL]
NC(=O)[C@@H]1CC[C@@H]2CN1C(=O)N2OS(=O)(=O)[O-].[Na+] [AVIBACTAM SODIUM]	0.5
O.O=C(NC1CCNCC1)[C@@H]1CC[C@@H]2CN1C(=O)N2OS(=O)(=O)O [RELEBACTAM]	0.25

system: Klebsiella pneumoniae; test: Antibacterial activity against Klebsiella pneumoniae jefferson 1773 producing OXA-181 by broth microdilution method; format: functional; conditions: not given

Structure (SMILES)	MIC [µg/mL]
NC(=O)[C@@H]1CC[C@@H]2CN1C(=O)N2OS(=O)(=O)[O-].[Na+] [AVIBACTAM SODIUM]	> 16

system: Klebsiella pneumoniae; test: Synergistic antibacterial activity against Klebsiella pneumoniae 901/1860 producing KPC-3 assessed as meropenem MIC at 4 ug/ml by broth microdilution method; format: functional; conditions: dose 4 µg/ml

Structure (SMILES)	MIC [µg/mL]
NC(=O)[C@@H]1CC[C@@H]2CN1C(=O)N2OS(=O)(=O)[O-].[Na+] [AVIBACTAM SODIUM]	≤ 0.12
O.O=C(NC1CCNCC1)[C@@H]1CC[C@@H]2CN1C(=O)N2OS(=O)(=O)O [RELEBACTAM]	≤ 0.12

system: Klebsiella pneumoniae; test: Synergistic antibacterial activity against Klebsiella pneumoniae 1108/1989 producing KPC-3 assessed as cefepime MIC at 4 ug/ml by broth microdilution method; format: functional; conditions: dose 4 µg/ml; method in brief: as §1

Structure (SMILES)	MIC [µg/mL]
NC(=O)[C@@H]1CC[C@@H]2CN1C(=O)N2OS(=O)(=O)[O-].[Na+] [AVIBACTAM SODIUM]	≤ 0.12
O.O=C(NC1CCNCC1)[C@@H]1CC[C@@H]2CN1C(=O)N2OS(=O)(=O)O [RELEBACTAM]	0.5

system: Pseudomonas aeruginosa; test: Synergistic antibacterial activity against Pseudomonas aeruginosa 776 assessed as cefepime MIC at 4 ug/ml by broth microdilution method; format: functional; conditions: dose 4 µg/ml

Structure (SMILES)	MIC [µg/mL]
O.O=C(NC1CCNCC1)[C@@H]1CC[C@@H]2CN1C(=O)N2OS(=O)(=O)O [RELEBACTAM]	16

system: Escherichia coli; test: Antibacterial activity against Escherichia coli DH10B by broth microdilution method; format: functional; conditions: not given

Structure (SMILES)	MIC [µg/mL]
NC(=O)[C@@H]1CC[C@@H]2CN1C(=O)N2OS(=O)(=O)[O-].[Na+] [AVIBACTAM SODIUM]	4
O.O=C(NC1CCNCC1)[C@@H]1CC[C@@H]2CN1C(=O)N2OS(=O)(=O)O [RELEBACTAM]	> 16

system: Acinetobacter baumannii; test: Synergistic antibacterial activity against Acinetobacter baumannii PR363 producing OXA-23 assessed as meropenem MIC at 4 ug/ml by broth microdilution method; format: functional; conditions: dose 4 µg/ml

Structure (SMILES)	MIC [µg/mL]
NC(=O)[C@@H]1CC[C@@H]2CN1C(=O)N2OS(=O)(=O)[O-].[Na+] [AVIBACTAM SODIUM]	> 16
O.O=C(NC1CCNCC1)[C@@H]1CC[C@@H]2CN1C(=O)N2OS(=O)(=O)O [RELEBACTAM]	> 16

system: Escherichia coli; test: Antibacterial activity against Escherichia coli DH10B transfected with pBC SK (-) PDC-3 by broth microdilution method; format: functional; conditions: not given

Structure (SMILES)	MIC [µg/mL]
NC(=O)[C@@H]1CC[C@@H]2CN1C(=O)N2OS(=O)(=O)[O-].[Na+] [AVIBACTAM SODIUM]	> 16
O.O=C(NC1CCNCC1)[C@@H]1CC[C@@H]2CN1C(=O)N2OS(=O)(=O)O [RELEBACTAM]	> 16

system: Acinetobacter baumannii; test: Synergistic antibacterial activity against Acinetobacter baumannii PR476 producing OXA-24/40 assessed as meropenem MIC at 4 ug/ml by broth microdilution method; format: functional; conditions: dose 4 µg/ml

Structure (SMILES)	MIC [µg/mL]
NC(=O)[C@@H]1CC[C@@H]2CN1C(=O)N2OS(=O)(=O)[O-].[Na+] [AVIBACTAM SODIUM]	0.25
O.O=C(NC1CCNCC1)[C@@H]1CC[C@@H]2CN1C(=O)N2OS(=O)(=O)O [RELEBACTAM]	0.25

system: Klebsiella pneumoniae; test: Synergistic antibacterial activity against Klebsiella pneumoniae 1084/1957 producing KPC-3 assessed as cefepime MIC at 4 ug/ml by broth microdilution method; format: functional; conditions: dose 4 µg/ml; method in brief: as §1

Structure (SMILES)	MIC [µg/mL]
NC(=O)[C@@H]1CC[C@@H]2CN1C(=O)N2OS(=O)(=O)[O-].[Na+] [AVIBACTAM SODIUM]	≤ 0.12
O.O=C(NC1CCNCC1)[C@@H]1CC[C@@H]2CN1C(=O)N2OS(=O)(=O)O [RELEBACTAM]	0.25

system: Acinetobacter baumannii; test: Synergistic antibacterial activity against Acinetobacter baumannii PR420 producing OXA-23/24/40 assessed as meropenem MIC at 4 ug/ml by broth microdilution method; format: functional; conditions: dose 4 µg/ml

Structure (SMILES)	MIC [µg/mL]
NC(=O)[C@@H]1CC[C@@H]2CN1C(=O)N2OS(=O)(=O)[O-].[Na+] [AVIBACTAM SODIUM]	> 16
O.O=C(NC1CCNCC1)[C@@H]1CC[C@@H]2CN1C(=O)N2OS(=O)(=O)O [RELEBACTAM]	> 16
